Assay results as given in article PMC10839140 (Iranian Journal of Medical Sciences, 2024).
Where two headings read alike, the source gives them in different places.

Legend:
[1] = test system: SkBr3 breast cancer cell line; assay: Apoptosis analysis, annexin V-FITC/PI flow cytometry, SkBr3 cells; assay type: cell-based, human; conditions: PINO 575 μM, LARI 500 μM
fibroblast cell line [2] = assay: MTT cytotoxicity assay, fibroblast cells; assay type: cell-based; conditions: for IC50: Fibroblast, read-out: half-maximal inhibitory concentration; for percentage of cell viability was reduced by: fibroblast cells treated for 48 hours (abstract; concentration not stated there)
HEK-293 cell line [3] = assay: Apoptosis analysis, annexin V-FITC/PI flow cytometry, HEK-293 cells; assay type: cell-based; conditions: PINO 575 μM, LARI 500 μM
fibroblast cell line [4] = assay: Apoptosis analysis, annexin V-FITC/PI flow cytometry, fibroblast cells; assay type: cell-based; conditions: PINO 575 μM, LARI 500 μM
[5] = test system: SkBr3 breast cancer cell line; assay: MTT cytotoxicity assay, SkBr3 cells; assay type: cell-based, human; conditions: read-out: half-maximal inhibitory concentration
HEK-293 cell line [6] = assay: Real-time PCR of apoptosis and cell cycle genes, HEK-293 cells; assay type: cell-based; conditions: 24 and 48 hours, PINO 575, LARI 500, PTOX 0.175 μM, vs untreated cells
In short: (§1)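 Cells grown at 37 °C, 5% CO₂: HEK-293 in DMEM/F12 with 10% FBS and penicillin/streptomycin, SkBr3 in supplemented DMEM. Vehicle control was methanol at 1% v/v final. Total RNA was DNase I-treated, and 3 µg was reverse-transcribed. Real-time PCR used GAPDH as the internal control and no-cDNA negative controls. Fold change was calculated by 2^-ΔΔCT, as the mean±SD of three experiments.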

HEK-293 cell line [7] = assay: MTT cytotoxicity assay, HEK-293 cells; assay type: cell-based; conditions: for IC50: read-out: half-maximal inhibitory concentration
[8] = test system: SkBr3 breast cancer cell line; assay: Real-time PCR of apoptosis and cell cycle genes, SkBr3 cells; assay type: cell-based, human; conditions: 24 and 48 hours, PINO 575, LARI 500, PTOX 0.175 μM, vs untreated cells
In short: as §1

Compound	increase of apoptosis compared to control cells ([1]; SKBR3, 24 hours)	increase of apoptosis compared to control cells ([1]; SKBR3, 48 hours)	IC50 (fibroblast cell line [2]; 24 h)	IC50 (fibroblast cell line [2]; 48 h)	percentage of cell viability was reduced by (fibroblast cell line [2])	increase of apoptosis compared to control cells (HEK-293 cell line [3]; HEK-293, 24 hours)	increase of apoptosis compared to control cells (HEK-293 cell line [3]; HEK-293, 48 hours)	increase of apoptosis compared to control cells (fibroblast cell line [4]; 24 hours)	increase of apoptosis compared to control cells (fibroblast cell line [4]; 48 hours)	IC50 ([5]; Homo sapiens, SK-BR-3, 24 h)	IC50 ([5]; Homo sapiens, SK-BR-3, 48 h)	expression of pro-apoptotic BAX and FAS genes and CDKN1A inhibitory gene (HEK-293 cell line [6])	IC50 (HEK-293 cell line [7]; Homo sapiens, HEK293, 24 h)	IC50 (HEK-293 cell line [7]; Homo sapiens, HEK293, 48 h)	expression of pro-apoptotic BAX and FAS genes and CDKN1A inhibitory gene [8]	further results
COc1cc(C[C@H]2CO[C@H](c3ccc(O)c(OC)c3)[C@H]2CO)ccc1O [Lariciresinol, lariciresinol]	10.7 fold	12.7 fold	475 µM	400 µM	47%	6.7 fold	7.4 fold	7.4 fold	20.2 fold	600 µM	500 µM	significantly overexpressed	550 µM	475 µM	significantly overexpressed	–
COc1cc([C@@H]2c3cc4c(cc3[C@H](O)[C@H]3COC(=O)[C@H]23)OCO4)cc(OC)c1OC [Podophyllotoxin, reference compound]	–	–	0.175 µM	0.075 µM	36%	–	–	–	–	0.3 µM	0.175 µM	significantly overexpressed	0.15 µM	0.075 µM	significantly overexpressed	cell viability was reduced by up to (fibroblast cell line [2]; fibroblast, 48 hours, PTOX at 0.175 μM): ≤ 36%
Pinoresinol	9 fold	11 fold	–	–	49%	6.6 fold	9 fold	5.2 fold	10.5 fold	–	–	significantly overexpressed	–	–	significantly overexpressed	cell viability (fibroblast cell line [2]; fibroblast, 48 hours, PINO at 575 μM, LARI at 500 μM): 49%; IC50 (fibroblast cell line [2]; 48-hour treatment, MTT): 550 µM; IC50 ([5]; SkBr3, 24-hour treatment, MTT): 675 µM; IC50 ([5]; SkBr3, 48-hour treatment, MTT): 575 µM; cell viability (HEK-293 cell line [7]; HEK-293, 48 hours, PINO at 575 μM, LARI at 500 μM): 49%; IC50 (HEK-293 cell line [7]; HEK-293, 24-hour treatment, MTT): 600 µM; IC50 (HEK-293 cell line [7]; HEK-293, 48-hour treatment, MTT): 550 µM
